Measured values from ChEMBL document CHEMBL1158493, “Amide isosteres of oroidin: assessment of antibiofilm activity and C. elegans toxicity” (J Med Chem, 2009).
Values belong to the molecule of their own block, whether it stands above or below them. Calls of active or inactive are those of the source.

Assays:
Pseudomonas aeruginosa [1] = test: Antibioflim activity in Pseudomonas aeruginosa PA14 at 100 uM after 24 hrs by general static inhibition assay; type: functional; conditions: PA14, 24 h
Summary of the method: (§1)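 Static biofilm inhibition: overnight wild-type culture subcultured to OD600 0.01 in LBNS (PA14) or LB (A. baumannii) containing compound (DMSO stocks), in PVC 96-well plates; covered, sealed, stationary 37 °C for 24 h. Wells washed with water, stained with 0.1% crystal violet for 30 min at ambient temperature, washed, and stain solubilized in 95% ethanol. Read-out is OD540.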

Pseudomonas aeruginosa [2] = test: Antibioflim activity in Pseudomonas aeruginosa PA14 after 24 hrs by general static dispersion assay; type: functional
Summary of the method: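 Static dispersion: wild-type PA14 subcultured to OD600 0.05 in LBNS in PVC 96-well plates, sealed, biofilm formed stationary at room temperature for 24 h. Medium replaced with fresh medium plus compound, then stationary 37 °C for 24 h. Crystal violet 0.1% for 30 min, ethanol-solubilized, read at OD540. Percent dispersion is treated versus untreated established biofilm.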

Pseudomonas aeruginosa [3] = test: Antibioflim activity in Pseudomonas aeruginosa PA14 after 24 hrs by general static inhibition assay; type: functional, organism-based; summary of the method: as §1
Pseudomonas aeruginosa [4] = test: Inhibition of biofilm formation against Pseudomonas aeruginosa PA14 after 24 hrs; conditions: PA14, 24 h
Acinetobacter baumannii = test: Antibioflim activity in Acinetobacter baumannii ATCC 19606 after 24 hrs by general static inhibition assay; type: functional, ATCC 19606 = CIP 70.34 = JCM 6841; summary of the method: as §1
Caenorhabditis elegans = test: Toxicity in Caenorhabditis elegans L4 stage larva assessed as toxicity threshold after 6 to 7 days; type: organism-based; conditions: in vivo
Summary of the method: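 Synchronized C. elegans N2 L1s (bleach egg prep, M9 starvation) grown on NGM/OP50 at 20 °C to L4. Two L4s per well in S medium with 5% HB101, compound 100 µM–1 mM, final DMSO 0.8–1.0%, in triplicate. Plates shaken at 22.5 °C for 6–7 days. Wells scored on day 4 and day 6/7 for clearing and population size. Threshold narrowed in 100 µM steps.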

Pseudomonas aeruginosa [5] = test: Antibioflim activity in Pseudomonas aeruginosa PAO1; type: functional, organism-based
[6] = Pseudomonas aeruginosa, PA14, 24 h, read-out: IC50

IC50 (Pseudomonas aeruginosa [3]): Not Active
SMILES: CC(=O)c1cccc(NC(=O)NCCCc2c[nH]c(N)n2)c1.Cl
inhibition at 100 µM (Pseudomonas aeruginosa [1]): 69%
Activity (Pseudomonas aeruginosa [2]): inactive
inhibition (INH) (Acinetobacter baumannii): 11%

IC50 (Pseudomonas aeruginosa [3]; [6]): 10.1 µM
IC50 (Pseudomonas aeruginosa [4]): 10.1 µM
SMILES: CCCCCCS(=O)(=O)NCCCc1c[nH]c(N)n1.Cl
inhibition at 100 µM (Pseudomonas aeruginosa [1]): 80%
Activity (Pseudomonas aeruginosa [2]): 42%
inhibition (INH) (Acinetobacter baumannii): 24%
Activity (Caenorhabditis elegans): > 1 mM

IC50 (Pseudomonas aeruginosa [3]; [6]): 25.7 µM
IC50 (Pseudomonas aeruginosa [4]): 25.7 µM
SMILES: Cl.Nc1nc(CCCNC(=O)Nc2ccc(F)c(Cl)c2)c[nH]1
inhibition at 100 µM (Pseudomonas aeruginosa [1]): 90%
Activity (Pseudomonas aeruginosa [2]): 55%
inhibition (INH) (Acinetobacter baumannii): 18%

IC50 (Pseudomonas aeruginosa [3]): Not Active
SMILES: Cl.Nc1nc(CCCNC(=O)NC2CCCCCC2)c[nH]1
inhibition at 100 µM (Pseudomonas aeruginosa [1]): 70%
Activity (Pseudomonas aeruginosa [2]): inactive
inhibition (INH) (Acinetobacter baumannii): <5%

IC50 (Pseudomonas aeruginosa [3]; [6]): 35.4 µM
SMILES: CCCCCCNC(=O)NCCCc1c[nH]c(N)n1.Cl
inhibition at 100 µM (Pseudomonas aeruginosa [1]): 94%
Activity (Pseudomonas aeruginosa [2]): inactive
inhibition (INH) (Acinetobacter baumannii): 28%

IC50 (Pseudomonas aeruginosa [3]): Not Active
SMILES: Cl.Nc1nc(CCCNC(=O)Nc2ccccc2)c[nH]1
inhibition at 100 µM (Pseudomonas aeruginosa [1]): 35%
Activity (Pseudomonas aeruginosa [2]): inactive
inhibition (INH) (Acinetobacter baumannii): 29%

IC50 (Pseudomonas aeruginosa [3]; [6]): 46.7 µM
SMILES: Cc1ccc(F)cc1NC(=O)NCCCc1c[nH]c(N)n1.Cl
inhibition at 100 µM (Pseudomonas aeruginosa [1]): 81%
Activity (Pseudomonas aeruginosa [2]): inactive
inhibition (INH) (Acinetobacter baumannii): 12%

IC50 (Pseudomonas aeruginosa [3]): Not Active
SMILES: Cl.Nc1nc(CCCNC(=O)NCc2ccccc2)c[nH]1
inhibition at 100 µM (Pseudomonas aeruginosa [1]): 45%
Activity (Pseudomonas aeruginosa [2]): inactive
inhibition (INH) (Acinetobacter baumannii): 7%

IC50 (Pseudomonas aeruginosa [3]; [6]): 50.4 µM
SMILES: CCOc1ccc(NC(=O)NCCCc2c[nH]c(N)n2)cc1.Cl
inhibition at 100 µM (Pseudomonas aeruginosa [1]): 81%
Activity (Pseudomonas aeruginosa [2]): inactive
inhibition (INH) (Acinetobacter baumannii): 11%

Second part, the molecule before the results:

SMILES: Cl.Nc1nc(CCCNC(=S)NC2CCCCC2)c[nH]1
inhibition at 100 µM (Pseudomonas aeruginosa [1]): 89%
Activity (Pseudomonas aeruginosa [2]): 25%
IC50 (Pseudomonas aeruginosa [3]; [6]): 22.6 µM
IC50 (Pseudomonas aeruginosa [4]): 22.6 µM
inhibition (INH) (Acinetobacter baumannii): 14%

SMILES: CCCCCCNC(=O)CCCc1c[nH]c(N)n1
Activity (Caenorhabditis elegans): > 1 mM

SMILES: Cc1ccc(S(=O)(=O)NCCCc2c[nH]c(N)n2)cc1.Cl
inhibition at 100 µM (Pseudomonas aeruginosa [1]): 45%
Activity (Pseudomonas aeruginosa [2]): inactive
IC50 (Pseudomonas aeruginosa [3]): Not Active
inhibition (INH) (Acinetobacter baumannii): 8%

SMILES: CCCCCCC(CCCCCC)NC(=O)CCCc1c[nH]c(N)n1
Activity (Caenorhabditis elegans): 0.95 mM

SMILES: Cc1cc(C)cc(S(=O)(=O)NCCCc2c[nH]c(N)n2)c1.Cl
inhibition at 100 µM (Pseudomonas aeruginosa [1]): 87%
Activity (Pseudomonas aeruginosa [2]): inactive
IC50 (Pseudomonas aeruginosa [3]; [6]): 46.2 µM
inhibition (INH) (Acinetobacter baumannii): 17%

SMILES: Cl.Nc1nc(CCCNS(=O)(=O)c2ccc3ccccc3c2)c[nH]1
inhibition at 100 µM (Pseudomonas aeruginosa [1]): 93%
Activity (Pseudomonas aeruginosa [2]): inactive
IC50 (Pseudomonas aeruginosa [3]; [6]): 15.6 µM
inhibition (INH) (Acinetobacter baumannii): 26%

SMILES: Cl.Nc1nc(CCCNS(=O)(=O)c2ccccc2F)c[nH]1
inhibition at 100 µM (Pseudomonas aeruginosa [1]): 43%
Activity (Pseudomonas aeruginosa [2]): inactive
IC50 (Pseudomonas aeruginosa [3]): Not Active
inhibition (INH) (Acinetobacter baumannii): 11%

SMILES: CCCCCCc1cn(CCCc2c[nH]c(N)n2)nn1
Activity (Caenorhabditis elegans): > 1 mM

SMILES: Cl.Nc1nc(CCCNC(=S)Nc2ccccc2)c[nH]1
inhibition at 100 µM (Pseudomonas aeruginosa [1]): 90%
Activity (Pseudomonas aeruginosa [2]): inactive
IC50 (Pseudomonas aeruginosa [3]; [6]): 26.8 µM
inhibition (INH) (Acinetobacter baumannii): 8%

SMILES: Cl.Nc1nc(CCCNS(=O)(=O)c2cccc3cccnc23)c[nH]1
inhibition at 100 µM (Pseudomonas aeruginosa [1]): 50%
Activity (Pseudomonas aeruginosa [2]): inactive
IC50 (Pseudomonas aeruginosa [3]): Not Active
inhibition (INH) (Acinetobacter baumannii): 17%

SMILES: CCCCCCCCCCCc1c[nH]c(N)n1
Activity (Caenorhabditis elegans): > 1 mM

SMILES: Nc1ncc(/C=C/CNC(=O)c2cc(Br)c(Br)[nH]2)[nH]1 [OROIDIN]
IC50 (Pseudomonas aeruginosa [5]): 190 µM
IC50 (Pseudomonas aeruginosa [3]; [6]): 160 µM
Activity (Caenorhabditis elegans): 0.65 mM

SMILES: Cn1c(C(=O)NCCCc2c[nH]c(N)n2)cc(Br)c1Br [DIHYDROSVENTRIN]
Activity (Caenorhabditis elegans): 0.48 mM

SMILES: Cl.Nc1nc(CCCNS(=O)(=O)c2ccc(Br)cc2)c[nH]1
inhibition at 100 µM (Pseudomonas aeruginosa [1]): 85%
Activity (Pseudomonas aeruginosa [2]): inactive
IC50 (Pseudomonas aeruginosa [3]; [6]): 19.4 µM
inhibition (INH) (Acinetobacter baumannii): 25%

SMILES: Cl.Nc1nc(CCCNS(=O)(=O)c2cccc(C(=O)O)c2)c[nH]1
inhibition at 100 µM (Pseudomonas aeruginosa [1]): 14%
Activity (Pseudomonas aeruginosa [2]): inactive
IC50 (Pseudomonas aeruginosa [3]): Not Active
inhibition (INH) (Acinetobacter baumannii): 11%

SMILES: Cl.Nc1nc(CCCNS(=O)(=O)c2ccc(C(F)(F)F)cc2)c[nH]1
inhibition at 100 µM (Pseudomonas aeruginosa [1]): 92%
Activity (Pseudomonas aeruginosa [2]): inactive
IC50 (Pseudomonas aeruginosa [3]; [6]): 25.1 µM
inhibition (INH) (Acinetobacter baumannii): 23%
